Measured values as given in ChEMBL document CHEMBL3097997, “Synthesis and anticancer activities of thieno[3,2-d]pyrimidines as novel HDAC inhibitors” (Bioorg Med Chem, 2014).

Columns and labels:
HCT-116 [1] = assay: Antiproliferative activity against human HCT116 cells after 72 hrs by MTT assay; format: functional, cell-based; conditions: HCT-116, 72 h
HeLa = assay: Antiproliferative activity against human HeLa cells after 72 hrs by MTT assay; format: functional, cell-based
[2] = target: Histone deacetylase (Homo sapiens) (UniProt Q13547+O15379+Q9UBN7+Q92769+Q9UQL6+Q8WUI4+Q9BY41+Q96DB2+P56524+Q9UKV0+Q969S8); conditions: HeLa, at 1 µM
MCF7 = assay: Antiproliferative activity against human MCF7 cells after 72 hrs by MTT assay; format: functional, cell-based; conditions: MCF7, 72 h
Histone deacetylase = assay: Inhibition of HDAC in human HeLa cell nuclear extract using fluor de Lys as substrate after 15 mins by fluorimetric analysis; format: protein assay
In short: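 Fluorimetric HDAC kit assay: HeLa nuclear extract (15 μL) combined with 10 μL of 5× compound, then 25 μL fluorogenic substrate added; deacetylation ran 15 min at room temperature and was stopped with TSA-containing developer. Fluorescence read after a further 15 min at excitation 360 nm, emission 460 nm.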

HCT-116 [3] = assay: Cell cycle arrest in human HCT116 cells assessed as accumulation at sub G1 phase at 2.5 uM after 24 hrs by propidium iodide staining-based flow cytometric analysis relative to control; format: functional
In short: (§1)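 HCT-116 cells seeded at 2 × 10^5 per well in six-well plates, treated 24 h with compound at 2.5, 5 or 10 μM alongside untreated control, then harvested, fixed in cold 70% ethanol and stained with PI solution (final 50 μg/mL PI, 0.1 mg/mL RNase A, 0.05% Triton X-100) for 40 min at 37 °C. Phase distribution read by flow cytometry.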

HCT-116 [4] = assay: Cell cycle arrest in human HCT116 cells assessed as accumulation at S phase at 2.5 uM after 24 hrs by propidium iodide staining-based flow cytometric analysis (reference value: 36.3%); format: functional; in short: as §1
HCT-116 [5] = assay: Cell cycle arrest in human HCT116 cells assessed as accumulation at sub G1 phase at 10 uM after 24 hrs by propidium iodide staining-based flow cytometric analysis relative to control; format: functional; in short: as §1
HCT-116 [6] = assay: Cell cycle arrest in human HCT116 cells assessed as accumulation at G2/M phase at 10 uM after 24 hrs by propidium iodide staining-based flow cytometric analysis (reference value: 15.6%); format: functional; in short: as §1
HCT-116 [7] = assay: Cell cycle arrest in human HCT116 cells assessed as accumulation at G1 phase at 10 uM after 24 hrs by propidium iodide staining-based flow cytometric analysis (reference value: 48.1%); format: functional; in short: as §1
HCT-116 [8] = assay: Cell cycle arrest in human HCT116 cells assessed as accumulation at G1 phase at 5 uM after 24 hrs by propidium iodide staining-based flow cytometric analysis (reference value: 48.1%); format: functional; in short: as §1
HCT-116 [9] = assay: Cell cycle arrest in human HCT116 cells assessed as accumulation at G1 phase at 2.5 uM after 24 hrs by propidium iodide staining-based flow cytometric analysis (reference value: 48.1%); format: functional; in short: as §1
HCT-116 [10] = assay: Cell cycle arrest in human HCT116 cells assessed as accumulation at sub G1 phase at 5 uM after 24 hrs by propidium iodide staining-based flow cytometric analysis relative to control; format: functional; in short: as §1
HCT-116 [11] = assay: Cell cycle arrest in human HCT116 cells assessed as accumulation at sub G1 phase after 24 hrs by propidium iodide staining-based flow cytometric analysis; format: functional; in short: as §1
HCT-116 [12] = assay: Cell cycle arrest in human HCT116 cells assessed as accumulation at S phase at 5 uM after 24 hrs by propidium iodide staining-based flow cytometric analysis (reference value: 36.3%); format: functional; in short: as §1
HCT-116 [13] = assay: Cell cycle arrest in human HCT116 cells assessed as accumulation at S phase at 10 uM after 24 hrs by propidium iodide staining-based flow cytometric analysis (reference value: 36.3%); format: functional; in short: as §1
HCT-116 [14] = assay: Cell cycle arrest in human HCT116 cells assessed as accumulation at G2/M phase at 2.5 uM after 24 hrs by propidium iodide staining-based flow cytometric analysis (reference value: 15.6%); format: functional; in short: as §1
HCT-116 [15] = assay: Cell cycle arrest in human HCT116 cells assessed as accumulation at G2/M phase at 5 uM after 24 hrs by propidium iodide staining-based flow cytometric analysis (reference value: 15.6%); format: functional; in short: as §1

SMILES | IC50 (HCT-116 [1]) [µM] | IC50 (HeLa) [µM] | inhibition [2] [%] | IC50 (MCF7) [µM] | IC50 (Histone deacetylase) [µM] | other results
O=C(CCCCCCOc1ccc(-c2nc(N3CCOCC3)c3sccc3n2)cc1)NO | 5.5 | 3 | 61.7 | 5.2 |  | 
O=C(CCCCCCCOc1cccc(-c2nc(N3CCOCC3)c3sccc3n2)c1)NO | 6.1 | 11.9 | 72 | 11 | 0.61 | 
O=C(CCCCCCCOc1ccc(-c2nc(N3CCOCC3)c3sccc3n2)cc1)NO | 2.9 | 7.4 | 73.8 | 10 | 0.49 | 

Further lines, with some results ahead:

IC50 (HCT-116 [1]) [µM] | IC50 (HeLa) [µM] | inhibition [2] [%] | IC50 (MCF7) [µM] | IC50 (Histone deacetylase) [µM] | SMILES | other results
10.1 | 19 | 25.4 | 18 |  | O=C(CCCCCCCCOc1ccc(-c2nc(N3CCOCC3)c3sccc3n2)cc1)NO | 
12.2 | 2.4 | 18.7 | 9.9 |  | O=C(CCCCCOc1cccc(-c2nc(N3CCOCC3)c3sccc3n2)c1)NO | 
> 20 | 20 | 40.6 | > 20 |  | O=C(CCCCCCCCOc1cccc(-c2nc(N3CCOCC3)c3sccc3n2)c1)NO | 
14 | 12 | 18.8 | > 20 |  | O=C(CCCCCOc1ccc(-c2nc(N3CCOCC3)c3sccc3n2)cc1)NO | 
4 | 4 | 76.8 | 4.8 | 0.38 | O=C(CCCCCCOc1cccc(-c2nc(N3CCOCC3)c3sccc3n2)c1)NO | Activity (HCT-116 [3]): 30.5%; Activity (HCT-116 [4]): 15.2%; Activity (HCT-116 [5]): 44.5%; Activity (HCT-116 [6]): 26.5%; Activity (HCT-116 [7]): 50.3%; Activity (HCT-116 [8]): 49.7%; Activity (HCT-116 [9]): 68.1%; Activity (HCT-116 [10]): 42.2%; Activity (HCT-116 [11]): Dose-dependent effect; Activity (HCT-116 [12]): 18.9%; Activity (HCT-116 [13]): 20.8%; Activity (HCT-116 [14]): 16.8%; Activity (HCT-116 [15]): 31.4%
